Results reported in ChEMBL document CHEMBL1126302, “Dispiro-1,2,4,5-tetraoxanes: a new class of antimalarial peroxides” (J Med Chem, 1992).
pIC50: −log10 of the molar value. Calls of active or inactive are those of the source.

Columns and labels:
[1] = test system: Mus musculus; experiment: Mean survival time of the treated mice (Mus musculus) beyond that of the control animals against Plasmodium berghei at dose 40(mg/kg); Experiment II; format: functional
[2] = Resistance index is defined as the ratio of IC50 of Plasmodium falciparum(W-2) clone to IC50 of Plasmodium falciparum(D6) clone; format: functional
Procedure, shortened: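 Ratio of IC50 W-2 to IC50 D-6 for P. falciparum. […] Activity is read as inhibition of tritiated hypoxanthine uptake.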

[3] = test system: Plasmodium falciparum; experiment: […] antimalarial activity against Plasmodium falciparum W-2; format: functional, organism-based
[4] = test system: Mus musculus; experiment: Mean survival time of the treated mice (Mus musculus) beyond that of the control animals against Plasmodium berghei at dose 160 (mg/kg); Experiment I; format: functional
[5] = test system: Mus musculus; experiment: Mean survival time of the treated mice (Mus musculus) beyond that of the control animals against Plasmodium berghei at dose 80(mg/kg); Experiment I; format: functional
[6] = test system: Mus musculus; experiment: Mean survival time of the treated mice (Mus musculus) beyond that of the control animals against Plasmodium berghei at dose 640(mg/kg); Experiment I; format: functional
[7] = test system: Mus musculus; experiment: Mean survival time of the treated mice (Mus musculus) beyond that of the control animals against Plasmodium berghei at dose 320(mg/kg); Survival beyond 60 days is considered curative; Experiment II; Survival beyond 60 days is considered curative (C); format: functional
[8] = test system: Plasmodium berghei; experiment: […] antimalarial activity against drug-resistant Plasmodium berghei KBG173; format: functional
[9] = test system: Mus musculus; experiment: Mean survival time of the treated mice (Mus musculus) beyond that of the control animals against Plasmodium berghei at dose 320(mg/kg); Experiment I; format: functional
[10] = test system: Mus musculus; experiment: Mean survival time of the treated mice (Mus musculus) beyond that of the control animals against Plasmodium berghei at dose 160 (mg/kg); Experiment II; active (A); format: functional
[11] = test system: Plasmodium falciparum; experiment: […] antimalarial activity against Plasmodium falciparum D6; format: functional, organism-based
[12] = test system: Mus musculus; experiment: Mean survival time of the treated mice (Mus musculus) beyond that of the control animals against Plasmodium berghei at dose 640(mg/kg); Experiment II; Survival beyond 60 days is considered curative (C); format: functional
[13] = test system: Mus musculus; experiment: Mean survival time of the treated mice (Mus musculus) beyond that of the control animals against Plasmodium berghei at dose 20(mg/kg); Experiment II; format: functional
[14] = test system: Mus musculus; experiment: Mean survival time of the treated mice (Mus musculus) beyond that of the control animals against Plasmodium berghei at dose 80(mg/kg); Experiment II; format: functional
[15] = test system: Mus musculus; experiment: Mean survival time of the treated mice (Mus musculus) beyond that of the control animals against Plasmodium berghei at dose 40(mg/kg); Experiment I; format: functional
[16] = test system: Mus musculus; experiment: Mean survival time of the treated mice (Mus musculus) beyond that of the control animals against Plasmodium berghei at dose 20(mg/kg); Experiment I; format: functional
[17] = test system: Mus musculus; experiment: Mean survival time of the treated mice (Mus musculus) beyond that of the control animals against Plasmodium berghei at dose 320(mg/kg); Survival beyond 60 days is considered curative; Experiment I; format: functional
[18] = test system: Mus musculus; experiment: Mean survival time of the treated mice (Mus musculus) beyond that of the control animals against Plasmodium berghei at dose 640(mg/kg); Experiment II; Survival beyond 60 days is considered curative (C).; format: functional
[19] = test system: Mus musculus; experiment: Mean survival time of the treated mice (Mus musculus) beyond that of the control animals against Plasmodium berghei at dose 640(mg/kg); Experiment I; not active; format: functional
[20] = test system: Mus musculus; experiment: Mean survival time of the treated mice (Mus musculus) beyond that of the control animals against Plasmodium berghei at dose 320(mg/kg); Survival beyond 60 days is considered curative; Experiment II; active(A); format: functional
[21] = test system: Mus musculus; experiment: Mean survival time of the treated mice (Mus musculus) beyond that of the control animals against Plasmodium berghei at dose 160 (mg/kg); Experiment II; format: functional
[22] = test system: Mus musculus; experiment: Mean survival time of the treated mice (Mus musculus) beyond that of the control animals against Plasmodium berghei at dose 160 mg/kg); format: functional
[23] = test system: Mus musculus; experiment: Mean survival time of the treated mice (Mus musculus) beyond that of the control animals against Plasmodium berghei at dose 640(mg/kg); Survival beyond 60 days is considered curative; format: functional
[24] = test system: Mus musculus; experiment: Mean survival time of the treated mice (Mus musculus) beyond that of the control animals against Plasmodium berghei at dose 40(mg/kg); format: functional
[25] = test system: Mus musculus; experiment: Mean survival time of the treated mice (Mus musculus) beyond that of the control animals against Plasmodium berghei at dose 320(mg/kg); format: functional
[26] = test system: Mus musculus; experiment: Mean survival time of the treated mice (Mus musculus) beyond that of the control animals against Plasmodium berghei at dose 80(mg/kg); format: functional
[27] = test system: Mus musculus; experiment: Mean survival time of the treated mice (Mus musculus) beyond that of the control animals against Plasmodium berghei at dose 20(mg/kg); format: functional

Compound | T-C [1] [days] | Resistance index [2] | pIC50 [3] | T-C [4] [days] | T-C [5] [days] | ED50 [8] [mg/kg] | T-C [9] [days] | pIC50 [11] | T-C [12] [days] | T-C [13] [days] | T-C [14] [days] | T-C [15] [days] | T-C [16] [days] | T-C [19] | T-C [20] [days] | T-C [21] [days] | also measured
C[C@@H]1CCCCC12OOC1(CCCC[C@@H]1C)OO2 (stereo partly specified) [WR-148999] | 1.2 | 0.49 | 8.47 | 9.6 | 1.6 | 382 | 1 | 8.16 | 5 | 0.7 | 5 | 1.8 | 0.2 |  |  |  | T-C [6]: 3 days; T-C [7]: 3 days; T-C [10]: 12 days
CC1CC(C)CC2(C1)OOC1(CC(C)CC(C)C1)OO2 (stereo unspecified) | 1 | 0.26 | 7.89 | 5.5 | 2.4 |  |  | 7.30 |  | 0.6 | 3.8 | 1.3 | 1.5 | inactive | 7.4 | 5.8 | T-C [17]: 1 days; T-C [18]: 2 days
CC1CCC2(CC1)OOC1(CCC(C)CC1)OO2 (stereo unspecified) | 0.5 | 7.1 | 7.24 | 2.4 | 0.1 |  | 1.9 | 8.09 | 1 | 0.3 | 2 | 0.4 | 0.1 | 1 days | 13 | 3.2 | 
C[C@@H]1CC[C@H]2[C@@H](C)C(=O)O[C@@H]3O[C@@]4(C)CC[C@@H]1[C@]32OO4 [ARTEMISININ] |  | 0.47 | 8.66 |  |  | 607 |  | 8.33 |  |  |  |  |  |  |  |  | T-C [22]: 3.9 days; T-C [23]: 2 days; T-C [24]: 1.7 days; T-C [25]: 5.1 days; T-C [26]: 2.3 days; T-C [27]: 1.5 days
